Measured values from different studies.
Lines come from different studies, so protocols differ.
Target: G protein-coupled receptor kinase 4 (GRK4, Homo sapiens, UniProt P32298)

Compound | observed | mode | technique | concentration | measurement | result
Cn1cc(-c2cc(F)cc(N3CCn4c(cc5c4CCCC5)C3=O)c2CO)cc(Nc2ccc(N3CCN(C4COC4)CC3)cn2)c1=O | enzyme activity | inhibitor | – | 0.1 µM | inhibition | 12%
CC(C)(C)c1cc(C=C(C#N)C#N)cc(Br)c1O | enzyme activity | inhibitor | – | 0.5 µM | remaining activity | 101%
Nc1ncc(-c2nc(N3CCOCC3)nc(N3CCOCC3)n2)c(C(F)F)n1 | binding | – | competition with immobilised ligand | 10 µM | remaining binding | 74%
N#CC1(c2ccccn2)CCN(Cc2cc(C(=O)O)c(=O)n3ccccc23)CC1 | cell-free assay | – | competition with immobilised ligand | 1 µM | remaining binding | 68%
Cn1cc(-c2cccc(N3CCc4c(sc5c4CC(C)(C)C5)C3=O)c2CO)cc(Nc2ccncn2)c1=O | enzyme activity | inhibitor | – | 1 µM | inhibition | -4%
O=c1[nH]c2ccccc2n1C1CCN(Cc2ccc(-c3[nH]c4cc5ncnc5cc4nc3-c3ccccc3)cc2)CC1 | cell-free assay | – | – | 0.5 µM | remaining signal | 104%
Cn1cncc1[C@@](O)(COc1ccc(C#N)cc1-c1ccc(OC(F)(F)F)cc1)c1ccc(C#N)cc1 | cell-free assay | – | competition with immobilised ligand | 1 µM | remaining binding | 56%
Cc1nn(C)cc1-c1nc2c(N3CCN(Cc4ccc(Cl)cc4)CC3)c(Cl)cnc2[nH]1 | binding | – | competition with immobilised ligand | 1 µM | remaining binding | 41%
COc1ncccc1-c1cnn2ccc(N3CCN(C(=O)OC(C)C)CC3)nc12 | binding | – | competition with immobilised ligand | 1 µM | remaining binding | 70%
